The values that follow come from PMC3760157 (Bioorganic & medicinal chemistry letters, 2013).

One data set in a line: In vitro cytotoxicity. It is filed as cell-based. The note with it: African green monkey, Vero cells (African green monkey kidney fibroblast). A digest of the protocol:
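Vero (African green monkey kidney) cell growth assay. […] Test compounds went up to 25 μg/mL and the doxorubicin control up to 5 μg/mL. Values are means of three independent experiments.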

The conditions of data set [1]: patients with leishmania; cited from earlier work.
A further data set deals with fungi. The note with it: antifungal activity; cited from earlier work.
Another data set relates to C. albicans ATCC 90028. Put plainly: In vitro antifungal testing. The note with it: from MIC/MFC. It is filed as cell-based, Candida albicans.
In data set [2] the test system is C. albicans, Candida glabrata, Candida krusei, Aspergillus fumigatus, and C. neoformans. Put plainly: In vitro antifungal testing, range over all tested pathogens. Format: cell-based. The conditions noted are these: range over the five fungal pathogens. Put shortly: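 Broth microdilution. MIC is the lowest concentration with no detectable growth. For MFC, 5 μL from each clear well was moved to agar and incubated at 35°C: 48 h for Candida spp. and A. fumigatus, 72 h for C. neoformans. […] Values are means of three independent experiments (two for one analogue).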

For the next data set, the system named is C. albicans SC5314. Put plainly: In vivo efficacy in mouse model of systemic candidiasis. The conditions noted are these: 5 and 25 mg/kg.

Where a name gives a salt, the structure may show the parent alone.

`C=CC[N+](C)(C)CCOP(=O)([O-])OCCCCCCCCCCCCCCCC` [Compound 3i] yielded a concentration for half-maximal inhibition (IC50) in the data set “In vitro cytotoxicity” of over 25 µg/mL.

In turn, `CCCCCCCCCCCCCCCCOP(=O)([O-])OCC[N+](C)(C)Cc1ccc(Br)cc1` [Compound 3g] had an IC50 in “In vitro cytotoxicity” of over 25 µg/mL.

In turn, `CCCCCCCCCCCCCCCCOP(=O)([O-])OCC[N+](C)(C)C` [Miltefosine, hexadecylphosphocholine] came in with an IC50 in “In vitro cytotoxicity” of over 25 µg/mL. In data set [1], the “half-life, first elimination” value is 7 days and the “half-life, terminal elimination” value is 31 days.

On to `CCCCCCCC/C=C\CCCCCCCCCCCCOP(=O)([O-])OCC[N+](C)(C)C` [erucylphosphocholine], for which the “fold less potent than miltefosine” value with fungi is 8 fold.

`CCCCCCCCCCCCCCCCOP(=O)([O-])OCC[N+](C)(C)C/C=C/c1ccccc1` [Compound 3h] registered an IC50 in “In vitro cytotoxicity” of over 25 µg/mL.

For `CCCCCCCCCCCCCCCCCCOP(=O)([O-])OCC[N+](C)(C)Cc1ccccc1` [Compound 3c], in “In vitro cytotoxicity”, the IC50 was over 25 µg/mL.

On to `CCCCCCCCCCCCCCCCOP(=O)([O-])OCC[N+](C)(C)Cc1ccccc1` [Compound 3a, N-benzyl-N,N-dimethyl-2-{[(hexadecyloxy)hydroxyphosphinyl]oxy}ethanaminium inner salt], for which the “fold less potent than amphotericin B” value in the data set with C. albicans ATCC 90028 was 2- to 3 fold. In addition, in data set [2], the “MFCs, range against all tested pathogens” value was 2.5 to 15.0 µg/mL and the “MICs, range against all tested pathogens” value is 2.5 to 5.0 µg/mL. Also, the IC50 in the data set “In vitro cytotoxicity” is over 25 µg/mL. The “Survival rate of mice vs PBS control, oral administration” value in the data set with C. albicans SC5314 is “did not enhance the survival rate”.

In the data set “In vitro cytotoxicity”, `CCCCCCCCCCCCCCCCOP(=O)([O-])OCC[N+](C)(C)Cc1ccc(Cl)cc1` [Compound 3f] returned an IC50 of over 25 µg/mL.

For the molecule `CCCCCCCCCCCCCCCCOP(=O)([O-])OCC[N+](C)(C)Cc1ccc(OC)cc1` [Compound 3e, N-(4-methoxybenzyl)-N,N-dimethyl-2-{[(hexadecyloxy)hydroxyphosphinyl]oxy}ethanaminium inner salt], the “MICs, range against all tested pathogens” value in data set [2] lay in the range of 2.5 to 5.0 µg/mL. This molecule also had an IC50 in the data set “In vitro cytotoxicity” of over 25 µg/mL.

On to `COc1cccc2c1C(=O)c1c(O)c3c(c(O)c1C2=O)C[C@@](O)(C(=O)CO)C[C@@H]3O[C@H]1C[C@H](N)[C@H](O)[C@H](C)O1` [Doxorubicin, reference compound], for which the IC50 in the data set “In vitro cytotoxicity” was over 5 µg/mL.

Take `CCCCCCCCCCCCCCCCOP(=O)([O-])OCC[N+](C)(C)Cc1ccc([N+](=O)[O-])cc1` [Compound 3d, N,N-dimethyl-N-(4-nitrobenzyl)-2-{[(hexadecyloxy)hydroxyphosphinyl]oxy}ethanaminium inner salt]: in the data set with C. albicans ATCC 90028, the “fold less potent than amphotericin B” value was 2- to 3 fold. For the same molecule, in data set [2], the “MICs, range against all tested pathogens” value lay in the range of 2.5 to 5.0 µg/mL. Moreover, the IC50 in “In vitro cytotoxicity” is over 25 µg/mL.

As for `CCCCCCCCCCCCCCOP(=O)([O-])OCC[N+](C)(C)Cc1ccccc1` [Compound 3b], the IC50 in the data set “In vitro cytotoxicity” was over 25 µg/mL.
